# Measurements gathered from unrelated publications.
# Lines come from different studies, so protocols differ.
SMILES,host,sample,route,dose,setting,quantity,value
N=c1c2c(-c3ccccc3)c(-c3ccccc3)n(Cc3ccccc3)c2ncn1[C@H]1CC[C@H](O)CC1,male cynomolgus monkey,plasma,oral,1 mg/kg,single dose,Tmax,~15 h
O=C1[O][Pt]2([NH][C@@H]3CCCC[C@H]3[NH]2)[O]C1=O (relative stereo),cynomolgus monkey,plasma,oral,10 mg/kg,,Tmax,2 h
Cc1c(P(=S)(c2ccccc2)c2ccccc2)n2ccccc2[n+]1C/C=C/c1ccccc1,mouse,brain,intraperitoneal,10 mg/kg,,tissue/plasma ratio,0.33
N=C(N)NCCC[C@@H](NC(=O)[C@@H](N)Cc1ccccc1)C(=O)N[C@@H](Cc1ccccc1)C(=O)N[C@@H](CCCCN)C(N)=O,human,plasma,subcutaneous,5 mg,patients,AUC(0-t),861 ng·h/mL
C=C(C)[C@@H]1CC[C@]2(NCCN3CCS(=O)(=O)CC3)CC[C@]3(C)[C@H](CC[C@@H]4[C@@]5(C)CC=C(C6=CC[C@@](COc7ncccc7C#N)(C(=O)O)CC6)C(C)(C)[C@@H]5CC[C@]43C)[C@@H]12,human,plasma,oral,100 mg,fed,AUC(0-inf),43600 ng·h/mL
c1cc([C@H]2CC[C@]3(CC2)OO[C@]2(O3)C3CC4CC(C3)CC2C4)ccc1OCCN1CCOCC1,human,plasma,oral,400 mg,patients,AUC(0-inf),6450 ng·h/mL
CC(=C/C=C/C(C)=C/C(=O)O)/C=C1\CCCc2ccccc21,human,plasma,oral,5 mg,"single dose, fasted, healthy volunteers",AUC(0-inf),193 ng·h/mL
COc1ccc(C[C@@H]2NC(=O)[C@H]([C@@H](C)O)NC(=O)[C@@H]3[C@@H]4CCN3C(=O)[C@@H]3Cc5cn(c6ccc(F)cc56)CCCCCCN(Cc5ccc(cc5)CCNC(=O)[C@]5(C)CCCN5C2=O)C(=O)CCC(=O)N[C@@H](C)C(=O)N[C@H](CNC(=O)CCCCC[N+](C)(C)C)C(=O)N[C@@H](Cc2cccc(c2)CNC(=O)CO4)C(=O)N3)cc1,human,plasma,oral,200 mg,"single dose, healthy volunteers",AUC(0-inf),0.556 µM·h
